Experimental data: ChEMBL document CHEMBL3421540, “Ensemble-based virtual screening for cannabinoid-like potentiators of the human glycine receptor α1 for the treatment of pain” (J Med Chem, 2015)
pEC50: −log10 of the molar value. Active and inactive are the calls of the source. The calls are words filed in the database; no cut-off is given here.

Legend:
Type in all cases: cell-based
[1] = biological target: T1, Glycine receptor subunit alpha-1 (Homo sapiens, UniProt P23415); experiment: Potentiation of human GlyR-alpha1 expressed in Xenopus laevis oocytes assessed as induction of glycine-activated currents after 1 to 4 days by two-electrode voltage clamp assay
T1 sequence (P23415 whole entry): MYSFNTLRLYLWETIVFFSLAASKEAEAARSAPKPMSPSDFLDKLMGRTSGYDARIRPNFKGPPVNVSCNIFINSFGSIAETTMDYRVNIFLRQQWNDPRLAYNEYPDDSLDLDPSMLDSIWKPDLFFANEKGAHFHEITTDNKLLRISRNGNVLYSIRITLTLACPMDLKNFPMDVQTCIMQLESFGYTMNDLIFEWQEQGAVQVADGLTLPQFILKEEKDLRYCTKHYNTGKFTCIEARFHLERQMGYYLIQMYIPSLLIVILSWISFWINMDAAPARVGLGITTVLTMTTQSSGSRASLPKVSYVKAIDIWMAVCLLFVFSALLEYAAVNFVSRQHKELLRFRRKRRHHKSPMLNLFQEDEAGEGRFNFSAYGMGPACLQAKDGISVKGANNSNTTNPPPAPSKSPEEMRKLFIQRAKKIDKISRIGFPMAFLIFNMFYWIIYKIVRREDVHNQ
How it was run: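 hGlyR-α1 RNA (25−50 ng) injected into stage 5−6 Xenopus oocytes, held at 17 °C in modified Barth's solution. Recorded 1−4 days later by two-electrode voltage clamp at −60 mV in 96 mM NaCl, 2 mM KCl, 1.8 mM CaCl2, 1 mM MgCl2, 5 mM HEPES, pH 7.0. Compounds coapplied with glycine at EC5, up to 10 μM. EC50 values also derived.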

[2] = biological target: Neuronal acetylcholine receptor subunit alpha-7 (Homo sapiens) (UniProt P36544); experiment: Modulation of human alpha7 nAChR expressed in Xenopus laevis oocytes assessed as effect on acetylcholine-induced currents at 10 uM after 1 to 4 days by two-electrode voltage clamp assay relative to control
How it was run: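 α7 nAChR RNA (25−50 ng) injected into stage 5−6 Xenopus oocytes, kept at 17 °C in modified Barth's solution. Two-electrode voltage clamp at −60 mV, 1−4 days post-injection. Bath: 96 mM NaCl, 2 mM KCl, 1.8 mM CaCl2, 1 mM MgCl2, 5 mM HEPES, pH 7.0. Compound coapplied with acetylcholine at EC50, used because of fast desensitization.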

[3] = biological target: T2, Glycine receptor subunit alpha-1 (Homo sapiens) (UniProt P23415); experiment: Potentiation of human GlyR-alpha1 expressed in Xenopus laevis oocytes assessed as induction of glycine-activated currents at 1 uM after 1 to 4 days by two-electrode voltage clamp assay relative to control
T2 sequence (whole entry): T1 sequence (P23415 whole entry)
How it was run: (§1)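 RNA for hGlyR-α1 (25−50 ng) injected into stage 5−6 Xenopus laevis oocytes held at 17 °C in modified Barth's solution; two-electrode voltage clamp 1−4 days post-injection at −60 mV holding potential. Bath: 96 mM NaCl, 2 mM KCl, 1.8 mM CaCl2, 1 mM MgCl2, 5 mM HEPES, pH 7.0. Compound coapplied with glycine at EC5; potentiation of current scored.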

[4] = biological target: T2, Glycine receptor subunit alpha-1 (Homo sapiens); experiment: Potentiation of human GlyR-alpha1 expressed in Xenopus laevis oocytes assessed as induction of glycine-activated currents at 10 uM after 1 to 4 days by two-electrode voltage clamp assay relative to control; how it was run: as §1

Sequence of Neuronal acetylcholine receptor subunit alpha-7 (Homo sapiens) (P36544 whole entry): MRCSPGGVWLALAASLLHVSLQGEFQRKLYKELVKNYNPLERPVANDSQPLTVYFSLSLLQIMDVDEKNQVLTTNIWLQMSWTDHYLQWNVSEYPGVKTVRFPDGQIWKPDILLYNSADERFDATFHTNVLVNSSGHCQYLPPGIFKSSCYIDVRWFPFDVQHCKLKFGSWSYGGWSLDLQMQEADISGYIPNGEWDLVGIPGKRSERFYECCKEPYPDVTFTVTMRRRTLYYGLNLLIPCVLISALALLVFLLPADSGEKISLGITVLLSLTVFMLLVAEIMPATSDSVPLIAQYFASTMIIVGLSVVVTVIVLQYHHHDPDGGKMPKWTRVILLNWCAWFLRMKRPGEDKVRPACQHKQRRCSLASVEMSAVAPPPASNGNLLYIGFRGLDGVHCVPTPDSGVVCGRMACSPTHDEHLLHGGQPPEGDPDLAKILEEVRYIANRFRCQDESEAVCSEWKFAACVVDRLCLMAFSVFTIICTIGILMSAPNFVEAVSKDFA

`O=c1[nH]c2ccccc2n1C1CCN(CCCC(c2ccc(F)cc2)c2ccc(F)cc2)CC1` [PIMOZIDE] was tested, and the pEC50 [1] was 5.77, the Activity [2] was “inactive” and the Activity [3] was 219%. The %max [4] was 510%.

For `COc1ccc(CCN2CCC(Nc3nc4ccccc4n3Cc3ccc(F)cc3)CC2)cc1` [ASTEMIZOLE], the pEC50 [1] was 5.38, the Activity [3] was 122% and the %max [4] was 280%.

Compound `OC(c1cc(C(F)(F)F)nc2c(C(F)(F)F)cccc12)C1CCCCN1` (centres undefined) [MEFLOQUINE] has a pEC50 [1] of 5.60, an Activity [3] of 126% and a %max [4] of 220%.

`CC1=C(CC(=O)O)c2cc(F)ccc2/C1=C\c1ccc([S+](C)[O-])cc1` (centres undefined) was tested, and the pEC50 [1] was 6.42 and the Activity [2] was “inactive”.

`CCCc1nc2c(C)cc(-c3nc4ccccc4n3C)cc2n1Cc1ccc(-c2ccccc2C(=O)O)cc1` showed a pEC50 [1] of 5.49, an Activity [3] of 120% and a %max [4] of 210%.

For `O=C1NCN(c2ccccc2)C12CCN(CCCC(c1ccc(F)cc1)c1ccc(F)cc1)CC2`, the pEC50 [1] was 5.92.

For `Cc1nc2c([nH]1)-c1ccccc1N(C(=O)c1ccc(NC(=O)c3ccccc3-c3ccccc3)cc1)CC2`, the Activity [3] was 106% and the %max [4] was 107%.

Work on `COc1cc(OC)c(NC(=O)Nc2cc(C)on2)cc1Cl` yielded an Activity [3] of 102% and a %max [4] of 103%.

For `C[C@]12C=CC(=O)N[C@@H]1CC[C@@H]1[C@@H]2CC[C@]2(C)[C@@H](C(=O)Nc3cc(C(F)(F)F)ccc3C(F)(F)F)CC[C@@H]12` [DUTASTERIDE], the pEC50 [1] was 6.48 and the Activity [2] was “inactive”.

With `C=C1CC[C@H](O)C/C1=C/C=C1\CCC[C@]2(C)[C@@H]([C@H](C)CCCC(C)C)CC[C@@H]12` [CHOLECALCIFEROL] the pEC50 [1] was 6.40, the Activity [2] was “inactive” and the Activity [3] was 216%. The %max [4] was 220%.

For `Cc1nc2n(c(=O)c1CCN1CCC(c3noc4cc(F)ccc34)CC1)CCCC2` [RISPERIDONE], the pEC50 [1] was 6.49, the Activity [2] was “inactive” and the Activity [3] was 180%. It also gave a %max [4] of 190%.

With `C[C@@H](NCCCc1cccc(C(F)(F)F)c1)c1cccc2ccccc12` the pEC50 [1] was 6.49, the Activity [2] was “inactive” and the Activity [3] was 182%. The %max [4] was 210%.

`CNC(=O)c1cc(Oc2ccc(NC(=O)Nc3ccc(Cl)c(C(F)(F)F)c3)c(F)c2)ccn1` [REGORAFENIB] gave a pEC50 [1] of 5.74, an Activity [3] of 116% and a %max [4] of 200%.

With `COc1ccc(-c2ccc3cc(C(=O)O)ccc3c2)cc1C12CC3CC(CC(C3)C1)C2` the pEC50 [1] was 5.89, the Activity [2] was “inactive” and the Activity [3] was 172%. It also gave a %max [4] of 260%.

`CCCCCc1cc(O)c2c(c1)OC(C)(C)[C@@H]1CCC(C)=C[C@@H]21` [DRONABINOL] gave a pEC50 [1] of 5.89, an Activity [3] of 162% and a %max [4] of 260%.
